Source: ChEMBL document CHEMBL1155079, “N-Hydroxypyrazolyl glycine derivatives as selective N-methyl-D-aspartic acid receptor ligands” (J Med Chem, 2008)
Activity calls are given as the source filed them. The calls are words filed in the database; no cut-off is given here.

How the values were obtained:
[1] = Displacement of [3H]AMPA from AMPA receptor in rat cortical synaptosome; type: tissue-based, Brain
Procedure, shortened: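 Binding to rat cortical synaptosome membranes using 5 nM [3H]AMPA (45.5 Ci/mmol) as radioligand.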

[2] = Displacement of [3H]KAIN from KA receptor in rat cortical synaptosome; type: tissue-based, Brain
Glutamate NMDA receptor = assay: Displacement of [3H]CGP39653 from NMDA receptor in rat cortical synaptosome; type: tissue-based, Brain
[3] = target: Glutamate NMDA receptor; Grin1/Grin2b (Rattus norvegicus, UniProt P35439+Q00960); assay: Activity at rat recombinant NR1/NR2B receptor expressed in Xenopus oocytes assessed as effect on glutamate-induced current by two voltage clamp electrophysiology; type: cell-based, Oocyte
Procedure, shortened: (§1)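 Two-electrode voltage clamp on Xenopus oocytes injected with cRNA for NR1 plus the named NR2 subunit. Holding potential −60 to −40 mV. Continuous perfusion at 23 °C with 90 NaCl, 0.5 BaCl2, 1 KCl, 0.01 EDTA, 10 HEPES (mM), pH 7.6, with 20 μM glycine present throughout. Concentration–response data from each oocyte fitted to the Hill equation; mean ± SEM of logEC50 and nH.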

[4] = target: Glutamate NMDA receptor; Grin1/Grin2b (Rattus norvegicus) (UniProt P35439+Q00960); assay: Activity at rat recombinant NR1/NR2B receptor expressed in Xenopus oocytes by two voltage clamp electrophysiology relative to glutamate; type: cell-based; details: Oocyte
Procedure, shortened: as §1, with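 “nH. Relative Imax = fitted agonist Imax / maximal glutamate response in the same recording.” for “nH.”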

[5] = target: Glutamate NMDA receptor; Grin1/Grin2a (Rattus norvegicus, UniProt P35439+Q00959); assay: (§2) Activity at rat recombinant NR1/NR2A receptor expressed in Xenopus oocytes assessed as effect on glutamate-induced current by two voltage clamp electrophysiology; type: cell-based, Oocyte; procedure, shortened: as §1
[6] = target: T1, Glutamate NMDA receptor; Grin1/Grin2a (Rattus norvegicus) (UniProt P35439+Q00959); assay: Activity at rat recombinant NR1/NR2A receptor expressed in Xenopus oocytes by two voltage clamp electrophysiology relative to glutamate; type: cell-based; details: Oocyte
Procedure, shortened: as §1, with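 “nH. Relative Imax = fitted agonist Imax / maximal glutamate response in the same recording.” for “nH.”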

[7] = target: Ionotropic glutamate receptor NMDA 1/2D (Rattus norvegicus, UniProt P35439+Q62645); assay: Activity at rat NR1/NR2D receptor expressed in Xenopus oocytes assessed as effect on glutamate-induced current by two voltage clamp electrophysiology; type: cell-based, Oocyte; procedure, shortened: as §1
[8] = target: Glutamate NMDA receptor; Grin1/Grin2c (Rattus norvegicus, UniProt P35439+Q00961); assay: Activity at rat recombinant NR1/NR2C receptor expressed in Xenopus oocytes assessed as effect on glutamate-induced current by two voltage clamp electrophysiology; type: cell-based, Oocyte; procedure, shortened: as §1
[9] = target: Glutamate NMDA receptor; Grin1/Grin2c (Rattus norvegicus) (UniProt P35439+Q00961); assay: Activity at rat recombinant NR1/NR2C receptor expressed in Xenopus oocytes by two voltage clamp electrophysiology relative to glutamate; type: cell-based; details: Oocyte
Procedure, shortened: as §1, with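 “nH. Relative Imax = fitted agonist Imax / maximal glutamate response in the same recording.” for “nH.”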

[10] = target: Ionotropic glutamate receptor NMDA 1/2D (Rattus norvegicus) (UniProt P35439+Q62645); assay: Activity at rat NR1/NR2D receptor expressed in Xenopus oocytes by two voltage clamp electrophysiology relative to glutamate; type: cell-based; details: Oocyte
Procedure, shortened: as §1, with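 “nH. Relative Imax = fitted agonist Imax / maximal glutamate response in the same recording.” for “nH.”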

[11] = target: T1, Glutamate NMDA receptor; Grin1/Grin2a (Rattus norvegicus); assay: as §2; type: cell-based; details: Oocyte; procedure, shortened: as §1

SMILES	IC50 [1] [µM]	IC50 [2] [µM]	Ki (Glutamate NMDA receptor) [µM]	EC50 [3] [µM]	Imax [4]	EC50 [5] [µM]	Imax [6]	EC50 [7] [µM]	EC50 [8] [µM]	Imax [9]	Imax [10]	Activity [11]	Activity [6]
CC(C)c1cnn(O)c1[C@@H](N)C(=O)O	> 100	> 100	13										
Cc1cnn(O)c1C(N)C(=O)O (racemic)	> 100	> 100	22										
CCCc1cnn(O)c1C(N)C(=O)O (racemic)	> 100	> 100	14	105	0.06			153	429	0.22	0.37	inactive	inactive
CCc1cnn(O)c1[C@H](N)C(=O)O	> 100	> 100	> 100										
CN[C@H](CC(=O)O)C(=O)O [N-METHYL-D-ASPARTIC ACID (NMDA)]				22	0.77	75	0.9	8.3	23	0.73	0.8		
CC(C)c1cnn(O)c1[C@H](N)C(=O)O	> 100	> 100	> 100										
N[C@H](C(=O)O)c1ccnn1O	> 100	> 100	> 100										
CCc1cnn(O)c1C(N)C(=O)O (racemic)	> 100	> 100	13	68	0.45	47	0.05	43	91	0.52	0.7		
CCCc1cnn(O)c1[C@H](N)C(=O)O	> 100	> 100	> 100										
CC(C)c1cnn(O)c1C(N)C(=O)O (racemic)	> 100	> 100	20										
Cc1cnn(O)c1[C@H](N)C(=O)O	> 100	> 100	> 100										
N[C@H](C(=O)O)c1c(Cl)cnn1O	> 100	> 100	25										

The remaining compounds from weak to strong by Ki (Glutamate NMDA receptor), led by results:

IC50 [1] [µM]	IC50 [2] [µM]	Ki (Glutamate NMDA receptor) [µM]	EC50 [3] [µM]	Imax [4]	EC50 [5] [µM]	Imax [6]	EC50 [7] [µM]	EC50 [8] [µM]	Imax [9]	Imax [10]	Activity [11]	Activity [6]	SMILES
> 100	> 100	10	48	0.58	82	0.45		54	0.52				NC(C(=O)O)c1ccnn1O (racemic)
> 100	> 100	6.9	63	0.09									CCCc1cnn(O)c1[C@@H](N)C(=O)O
> 100	> 100	4.4	34	0.46									CCc1cnn(O)c1[C@@H](N)C(=O)O
> 100	> 100	2.9	149	0.29	565	0.07	152	255	0.55	0.73			NC(C(=O)O)c1c(Cl)cnn1O (racemic)
		2.9	58	0.33									N[C@@H](C(=O)O)c1c(Cl)cnn1O
> 100	> 100	2.2	14	0.61									N[C@@H](C(=O)O)c1ccnn1O
> 100	> 100	2.2	36	0.23									Cc1cnn(O)c1[C@@H](N)C(=O)O
